Laboratory results published in publication PMC5656813 (Arthritis & Rheumatology (Hoboken, N.j.), 2017).

Legend:
Assay type in all cases: in vivo, human
[1] = tested on: RA patients with an inadequate response to MTX; assay: Study 2; conditions: for ACR50 responders at week 4 / DAS28‐CRP, mean change from baseline at week 4 / EULAR cumulative score, good/moderate, at week 4 / HAQ DI score, mean change from baseline at week 4 / Patient's assessment of pain, mean change from baseline at week 4 / Patient's global assessment of disease activity, mean change from baseline at week 4 / Physician's global assessment of disease activity, mean change from baseline at week 4 / Remission rate (DAS28‐CRP <2.6) at week 4 / SJC66, mean change from baseline at week 4 / Serum CRP, mean change from baseline at week 4 / TJC68, mean change from baseline at week 4 / ACR20 responders at week 4: study 2
Procedure, shortened: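 Randomized, double-blind, placebo-controlled dose-ranging trial: 91 RA patients, 19 sites in 4 countries, 1:1:1:1:1 allocation. Patients had MTX for ≥12 weeks and a stable 7.5–25 mg/week dose for ≥4 weeks, continued throughout. Oral capsules once daily at 30, 75, 150 or 300 mg for 4 weeks. Read-outs: ACR responses, DAS28-CRP and HAQ DI change from baseline at week 4. Intent-to-treat population.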

[2] = tested on: VCAM‐1, ICAM‐1, MMP‐3, haptoglobin, IL‐18, YKL‐40; assay: Study 2, PD marker proteins in plasma; conditions: 75, 150, or 300 mg, after 4 weeks
Procedure, shortened: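 Plasma taken at baseline and week 4 from all study 2 participants. Dosed once daily for 4 weeks. YKL-40 measured by ELISA; VCAM-1, ICAM-1, MMP-3, haptoglobin and IL-18 quantified by a second technology at a service laboratory. Each patient normalized to own baseline, expressed as percent change. Mean ± SEM; Kruskal-Wallis test with Dunn's post hoc test.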

[3] = Studies 1 and 2, steady‐state plasma PK of filgotinib and its major metabolite; conditions: for Cmax / Tmax / AUC: human, plasma, oral
Procedure, shortened: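 RA patients on stable methotrexate took oral test compound or placebo capsules for 4 weeks: 200 mg once daily or 100 mg twice daily (study 1), or 30, 75, 150 or 300 mg once daily (study 2). In a subset (12 and 15 patients), plasma parent and major metabolite were sampled predose and 1, 2, 3, 5 and 8 h after the morning dose, at week 2 or 4. Descriptive statistics were calculated by dose.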

O=C(Nc1nc2cccc(-c3ccc(CN4CCS(=O)(=O)CC4)cc3)n2n1)C1CC1 [Filgotinib]
ACR50 responders at week 4 ([1]; 75 mg once daily): 6 (27.3) no. (%) | DAS28‐CRP, mean change from baseline at week 4 ([1]; 75 mg once daily): −1.72 | EULAR cumulative score, good/moderate, at week 4 ([1]; 75 mg once daily): 68.2% | HAQ DI score, mean change from baseline at week 4 ([1]; 75 mg once daily): −0.47 | Patient's assessment of pain, mean change from baseline at week 4 ([1]; 75 mg once daily): −21.27 0–10‐cm VAS | Patient's global assessment of disease activity, mean change from baseline at week 4 ([1]; 75 mg once daily): −21.00 0–10‐cm VAS | Physician's global assessment of disease activity, mean change from baseline at week 4 ([1]; 75 mg once daily): −27.09 0–10‐cm VAS | Remission rate (DAS28‐CRP <2.6) at week 4 ([1]; 75 mg once daily): 3 (13.6) no. (%) | SJC66, mean change from baseline at week 4 ([1]; 75 mg once daily): −8.42 | Serum CRP, mean change from baseline at week 4 ([1]; 75 mg once daily): -15.09 mg/L | TJC68, mean change from baseline at week 4 ([1]; 75 mg once daily): −13.72 | ACR20 responders at week 4 ([1]; 150 mg once daily): 6 (40.0) no. (%) | ACR50 responders at week 4 ([1]; 150 mg once daily): 0 no. (%) | DAS28‐CRP, mean change from baseline at week 4 ([1]; 150 mg once daily): −1.80 | EULAR cumulative score, good/moderate, at week 4 ([1]; 150 mg once daily): 66.7% | HAQ DI score, mean change from baseline at week 4 ([1]; 150 mg once daily): −0.26 | Patient's assessment of pain, mean change from baseline at week 4 ([1]; 150 mg once daily): −14.07 0–10‐cm VAS | Patient's global assessment of disease activity, mean change from baseline at week 4 ([1]; 150 mg once daily): −12.33 0–10‐cm VAS | Physician's global assessment of disease activity, mean change from baseline at week 4 ([1]; 150 mg once daily): −24.87 0–10‐cm VAS | Remission rate (DAS28‐CRP <2.6) at week 4 ([1]; 150 mg once daily): 0 no. (%) | SJC66, mean change from baseline at week 4 ([1]; 150 mg once daily): −10.52 | Serum CRP, mean change from baseline at week 4 ([1]; 150 mg once daily): -20.50 mg/L | TJC68, mean change from baseline at week 4 ([1]; 150 mg once daily): −14.85 | patients achieving remission (DAS28‐CRP <2.6) ([1]; 300 mg group, within 4 weeks): up to 25% | ACR20 responders at week 4 ([1]; 300 mg once daily): 13 (65.0) no. (%) | ACR50 responders at week 4 ([1]; 300 mg once daily): 9 (45.0) no. (%) | DAS28‐CRP, mean change from baseline at week 4 ([1]; 300 mg once daily): −2.25 | EULAR cumulative score, good/moderate, at week 4 ([1]; 300 mg once daily): 80.0% | HAQ DI score, mean change from baseline at week 4 ([1]; 300 mg once daily): −0.68 | Patient's assessment of pain, mean change from baseline at week 4 ([1]; 300 mg once daily): −29.85 0–10‐cm VAS | Patient's global assessment of disease activity, mean change from baseline at week 4 ([1]; 300 mg once daily): −25.85 0–10‐cm VAS | Physician's global assessment of disease activity, mean change from baseline at week 4 ([1]; 300 mg once daily): −29.20 0–10‐cm VAS | Remission rate (DAS28‐CRP <2.6) at week 4 ([1]; 300 mg once daily): 5 (25.0) no. (%) | SJC66, mean change from baseline at week 4 ([1]; 300 mg once daily): −8.48 | Serum CRP, mean change from baseline at week 4 ([1]; 300 mg once daily): -20.98 mg/L | TJC68, mean change from baseline at week 4 ([1]; 300 mg once daily): −14.68 | patients achieving an ACR20 response ([1]; study 2, 300 mg, week 4): 65% | effect on levels of circulating PD markers [2]: dose‐dependent effect | dose proportionality of PK ([3]; 30–300 mg range): essentially dose proportional | Cmax ([3]; 30 mg): 71.6 ng/mL | Tmax ([3]; 30 mg): 1 h | AUC ([3]; 30 mg, AUCtau of filgotinib, steady state, 30 mg once daily, study 2, arithmetic mean (coefficient of variation)): 1340 ng·h/mL | Cmax ([3]; 75 mg): 492 ng/mL | Cmax ([3]; 100 mg): 730 ng/mL | AUC ([3]; 100 mg, AUCtau of filgotinib, steady state, 100 mg twice daily, study 1, arithmetic mean (coefficient of variation)): 2470 ng·h/mL | Cmax ([3]; 150 mg): 1160 ng/mL | Tmax ([3]; 150 mg): 1 h | AUC ([3]; 150 mg, AUCtau of filgotinib, steady state, 150 mg once daily, study 2, arithmetic mean (coefficient of variation)): 6440 ng·h/mL | AUC ([3]; 150 mg, AUCtau, other 4 patients, 150 mg once daily, study 2): 4790 to 5290 ng·h/mL | Cmax ([3]; 200 mg): 1430 ng/mL | AUC ([3]; 200 mg, AUCtau of filgotinib, steady state, 200 mg once daily, study 1, arithmetic mean (coefficient of variation)): 5380 ng·h/mL | Cmax ([3]; 300 mg): 1340 ng/mL | AUC ([3]; 300 mg, AUCtau of filgotinib, steady state, 300 mg once daily, study 2, arithmetic mean (coefficient of variation)): 7710 ng·h/mL | time of dosing to attain steady state ([3]; in vivo): ≤ 2 days
